# Source: ChEMBL document CHEMBL2046347, “Structure-activity relationships in human Toll-like receptor 2-specific monoacyl lipopeptides” (J Med Chem, 2012)
# The source made the active and inactive calls. No cut-off for these calls is given here.
# How the values were obtained:
# Format in all cases: functional, cell-based
# [1] = molecular target: Toll-like receptor 2 (Homo sapiens) (UniProt O60603); assay: Agonist activity at human TLR2 expressed in HEK293 cells assessed as NFkappaB translocation at 10 uM after 12 hrs by secretory alkaline phosphatase reporter gene assay
# Chain of Toll-like receptor 2 (Homo sapiens) (O60603 whole entry): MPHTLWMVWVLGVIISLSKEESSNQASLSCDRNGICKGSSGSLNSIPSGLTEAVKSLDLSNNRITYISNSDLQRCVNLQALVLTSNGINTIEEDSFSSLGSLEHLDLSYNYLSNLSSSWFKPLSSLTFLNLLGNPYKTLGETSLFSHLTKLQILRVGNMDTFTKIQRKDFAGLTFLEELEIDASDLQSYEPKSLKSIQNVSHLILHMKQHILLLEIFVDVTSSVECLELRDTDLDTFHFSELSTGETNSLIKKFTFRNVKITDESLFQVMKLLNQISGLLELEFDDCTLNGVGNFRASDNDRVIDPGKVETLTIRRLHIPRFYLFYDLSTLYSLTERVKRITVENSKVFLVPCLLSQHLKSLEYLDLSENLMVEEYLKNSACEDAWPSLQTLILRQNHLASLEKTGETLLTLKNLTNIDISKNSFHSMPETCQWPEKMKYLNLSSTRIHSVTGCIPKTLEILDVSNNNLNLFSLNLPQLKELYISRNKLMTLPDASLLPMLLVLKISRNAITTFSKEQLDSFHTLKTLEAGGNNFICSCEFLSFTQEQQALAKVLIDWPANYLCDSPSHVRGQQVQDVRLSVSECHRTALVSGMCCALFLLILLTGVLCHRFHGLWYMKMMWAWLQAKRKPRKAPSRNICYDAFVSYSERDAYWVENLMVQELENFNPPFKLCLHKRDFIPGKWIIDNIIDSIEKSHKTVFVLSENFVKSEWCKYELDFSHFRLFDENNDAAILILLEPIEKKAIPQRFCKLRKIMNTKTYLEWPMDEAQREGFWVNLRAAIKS
# [2] = molecular target: Toll-like receptor 2 (Mus musculus) (UniProt Q9QUN7); assay: Agonist activity at mouse TLR2 expressed in HEK293 cells assessed as NFkappaB translocation after 12 hrs by secretory alkaline phosphatase reporter gene assay
# Chain of Toll-like receptor 2 (Mus musculus) (Q9QUN7 whole entry): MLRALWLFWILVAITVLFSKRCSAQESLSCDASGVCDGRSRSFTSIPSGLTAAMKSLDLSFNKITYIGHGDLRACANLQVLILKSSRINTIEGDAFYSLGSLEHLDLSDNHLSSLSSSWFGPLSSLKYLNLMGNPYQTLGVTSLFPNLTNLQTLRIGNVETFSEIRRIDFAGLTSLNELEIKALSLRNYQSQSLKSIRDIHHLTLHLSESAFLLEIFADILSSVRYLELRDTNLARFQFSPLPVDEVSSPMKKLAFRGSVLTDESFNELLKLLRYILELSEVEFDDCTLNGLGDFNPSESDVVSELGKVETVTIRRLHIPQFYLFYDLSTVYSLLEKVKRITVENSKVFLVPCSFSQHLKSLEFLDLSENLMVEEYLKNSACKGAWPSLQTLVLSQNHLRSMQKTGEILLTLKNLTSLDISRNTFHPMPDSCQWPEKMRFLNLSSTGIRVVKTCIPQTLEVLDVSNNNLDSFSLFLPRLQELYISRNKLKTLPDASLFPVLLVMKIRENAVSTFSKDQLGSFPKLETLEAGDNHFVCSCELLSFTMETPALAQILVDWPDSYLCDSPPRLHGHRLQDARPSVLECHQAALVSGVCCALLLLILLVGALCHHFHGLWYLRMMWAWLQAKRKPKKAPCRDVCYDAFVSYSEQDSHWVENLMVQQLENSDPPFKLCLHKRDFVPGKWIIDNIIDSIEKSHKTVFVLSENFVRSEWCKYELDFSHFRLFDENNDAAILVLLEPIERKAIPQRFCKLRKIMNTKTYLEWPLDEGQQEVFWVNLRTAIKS
# How it was run: (§1)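 HEK293 cells stably carrying human or murine TLR2 plus an NF-κB-driven secreted alkaline phosphatase reporter, kept in selection medium with zeocin and normocin. Seeded at ~10⁵ cells/mL and grown to confluency, then exposed to serially diluted compounds for 12 h. Secreted phosphatase in supernatant read colorimetrically at 620 nm with an alkaline phosphatase-specific chromogen in detection medium.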
# [3] = molecular target: Toll-like receptor 2 (Homo sapiens) (UniProt O60603); assay: Agonist activity at human TLR2 expressed in HEK293 cells assessed as NFkappaB translocation after 12 hrs by secretory alkaline phosphatase reporter gene assay; how it was run: as §1
# [4] = molecular target: Toll-like receptor 2 (Homo sapiens) (UniProt O60603); assay: Antagonistic activity at human TLR2 expressed in HEK293 cells assessed as inhibition of PAM2CS-induced NFkappaB translocation by secretory alkaline phosphatase reporter gene assay
# How it was run: (§2)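 Reporter HEK293 lines (human or murine TLR2, NF-κB-inducible secreted alkaline phosphatase) plated at ~10⁵ cells/mL. Stimulated with PAM2CS (1 μg/mL) or lipoteichoic acid (1 μg/mL) in the presence of graded test-compound concentrations. Phosphatase activity in supernatant measured spectrophotometrically at 620 nm using a phosphatase-specific chromogen.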
# [5] = molecular target: Toll-like receptor 2 (Mus musculus) (UniProt Q9QUN7); assay: Antagonistic activity at mouse TLR2 expressed in HEK293 cells assessed as inhibition of PAM2CS-induced NFkappaB translocation by secretory alkaline phosphatase reporter gene assay; how it was run: as §2
# [6] = molecular target: Toll-like receptor 2 (Homo sapiens) (UniProt O60603); assay: Antagonistic activity at human TLR2 expressed in HEK293 cells assessed as inhibition of lipoteichoic acid-induced NFkappaB translocation by secretory alkaline phosphatase reporter gene assay; how it was run: as §2
# [7] = molecular target: Toll-like receptor 2 (Mus musculus) (UniProt Q9QUN7); assay: Antagonistic activity at mouse TLR2 expressed in HEK293 cells assessed as inhibition of lipoteichoic acid-induced NFkappaB translocation by secretory alkaline phosphatase reporter gene assay; how it was run: as §2
smiles,measurement,setting,value
CCCCCCCCCCCCCCCC(=O)OCCSC[C@H](NCC)C(=O)N[C@@H](CO)C(=O)OC,Activity,[1],inactive
CCCCCCCCCCCCCCCC(=O)OCCSC[C@H](NC(=O)CCC)C(=O)N[C@@H](CO)C(=O)OC,Activity,[2],inactive
CCCCCCCCCCCCCCCC(=O)OCCSC[C@H](NS(C)(=O)=O)C(=O)N[C@@H](CO)C(=O)OC,Activity,[3],inactive
CCCCCCCCCCCCCCCC(=O)OCCSC[C@H](NC(=O)C(Cl)(Cl)Cl)C(=O)N[C@@H](CO)C(=O)OC,Activity,[3],inactive
CCCCCCCCCCCCCCCC(=O)OCCSC[C@H](NC(=O)CCCCCCC)C(=O)N[C@@H](CO)C(=O)OC,Activity,[2],inactive
COC(=O)[C@H](CO)NC(=O)[C@@H](N)CSCCOC(=O)c1ccc(-c2ccccc2)cc1,Activity,[1],inactive
same,inhibition,[4],inactive
same,inhibition,[5],inactive
same,inhibition,[6],inactive
same,inhibition,[7],inactive
CCCCCCCC(=O)OCCSC[C@H](N)C(=O)N[C@@H](CO)C(=O)OC,Activity,[1],inactive
same,inhibition,[4],inactive
same,inhibition,[5],inactive
same,inhibition,[6],inactive
same,inhibition,[7],inactive
CCCCCCCCCCCCCCCCN[C@@H](CSCCOC(=O)CCCCCCCCCCCCCCC)C(=O)N[C@@H](CO)C(=O)OC,Activity,[1],inactive
CCCCCCCCCCCC(=O)OCCSC[C@H](N)C(=O)N[C@@H](CO)C(=O)OC,Activity,[1],inactive
same,inhibition,[4],inactive
same,inhibition,[5],inactive
same,inhibition,[6],inactive
same,inhibition,[7],inactive
CCCCCCCCCCCCCCN(CCCCCCCCCCCCCC)CC(=O)OCCSC[C@H](N)C(=O)N[C@@H](CO)C(=O)OC,Activity,[1],inactive
CCCCCCCCCCCCCCCC(=O)OCCSC[C@H](N)C(=O)N[C@@H](CO)C(=O)OC,Activity,[2],inactive
CCCCCCCCCCCCCCCC(=O)OCCSC[C@H](NS(=O)(=O)c1ccc(C)cc1)C(=O)N[C@@H](CO)C(=O)OC,Activity,[3],inactive
CCCC(=O)OCCSC[C@H](N)C(=O)N[C@@H](CO)C(=O)OC,Activity,[1],inactive
same,inhibition,[4],inactive
same,inhibition,[5],inactive
same,inhibition,[6],inactive
same,inhibition,[7],inactive
CCCCCCCCCCCCCCCC(=O)OCCSC[C@H](NC(C)=O)C(=O)N[C@@H](CO)C(=O)OC,Activity,[2],inactive
CCCCCCCCCCCCCCCC(=O)OCCSC[C@H](NCCCCCCCC)C(=O)N[C@@H](CO)C(=O)OC,Activity,[1],inactive
CCCCCCCCCCCCCCCC(=O)OCCSC[C@H](NS(=O)(=O)C(F)(F)F)C(=O)N[C@@H](CO)C(=O)OC,Activity,[3],inactive
CCCCCCCCCCCCCCCCCC(=O)OCCSC[C@H](N)C(=O)N[C@@H](CO)C(=O)OC,Activity,[2],inactive
CCCCCCCCCCCCCCCC(=O)OCCSC[C@H](N)C(=O)N[C@@H](COC(C)=O)C(=O)OC,Activity,[3],Active
CCCCCCCCCCCCCCCC(=O)N[C@@H](CSCCOC(=O)CCCCCCCCCCCCCCC)C(=O)N[C@@H](CO)C(=O)OC,Activity,[1],inactive
COC(=O)[C@H](CO)NC(=O)[C@@H](N)CSCCOC(=O)c1ccc(-c2ccc(-c3ccccc3)cc2)cc1,Activity,[1],inactive
same,inhibition,[4],inactive
same,inhibition,[5],inactive
same,inhibition,[6],inactive
same,inhibition,[7],inactive
CCCCCCCCCCCCCCNCC(=O)OCCSC[C@H](N)C(=O)N[C@@H](CO)C(=O)OC,Activity,[1],inactive
COC(=O)[C@H](CO)NC(=O)[C@@H](N)CSCCOC(=O)c1cccc(-c2ccccc2)c1,Activity,[1],inactive
same,inhibition,[4],inactive
same,inhibition,[5],inactive
same,inhibition,[6],inactive
same,inhibition,[7],inactive
